In ChEMBL document CHEMBL3227917, “Structure-activity relationships of dimeric Catharanthus alkaloids. 2. Experimental antitumor activities of N-substituted deacetylvinblastine amide (vindesine) sulfates” (J Med Chem, 1979):

Assays:
[1] = Antitumor activity against mouse Ridgway osteogenic sarcoma allografted in AKR mouse assessed as tumor growth inhibition at 0.20 mg/kg, ip administered daily for 8 to 10 days compound treatment commenced 8 days after tumor implantation; assay type: functional; settings: route intraperitoneal, read-out: TGI
[2] = Dissociation constant, pKa of the compound; assay type: physicochemical
How it was run: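 Electrometric titration in 66% aqueous DMF.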

[3] = Antitumor activity against mouse Gardner lymphosarcoma allografted in C3H mouse assessed as tumor growth inhibition at 0.20 mg/kg, ip administered daily for 8 to 10 days; assay type: functional; settings: route intraperitoneal, read-out: TGI
How it was run: (§1)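 Gardner lymphosarcoma in C3H mice; sulfate salts unless noted, given ip daily for 8–10 days, treatment starting 8 days after tumor implantation. Tumor growth inhibition scored as –, 0–25%; +, 26–50%; ++, 51–75%; +++, 76–100%; T, lethal to ≥5 of 10 animals per group. Average of one or more tests.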

[4] = Antitumor activity against mouse Ridgway osteogenic sarcoma allografted in AKR mouse assessed as tumor growth inhibition at 0.40 mg/kg, ip administered daily for 8 to 10 days compound treatment commenced 8 days after tumor implantation; assay type: functional; settings: route intraperitoneal, read-out: TGI
[5] = Antitumor activity against mouse Gardner lymphosarcoma allografted in C3H mouse assessed as tumor growth inhibition at 0.40 mg/kg, ip administered daily for 8 to 10 days; assay type: functional; settings: route intraperitoneal, read-out: TGI; how it was run: as §1
[6] = Antitumor activity against mouse Gardner lymphosarcoma allografted in C3H mouse assessed as tumor growth inhibition at 0.10 mg/kg, ip administered daily for 8 to 10 days; assay type: functional; settings: route intraperitoneal, read-out: TGI; how it was run: as §1
[7] = Antitumor activity against mouse Ridgway osteogenic sarcoma allografted in AKR mouse assessed as tumor growth inhibition at 0.10 mg/kg, ip administered daily for 8 to 10 days compound treatment commenced 8 days after tumor implantation; assay type: functional; settings: route intraperitoneal, read-out: TGI
[8] = Antitumor activity against mouse Ridgway osteogenic sarcoma allografted in AKR mouse assessed as tumor growth inhibition at 0.30 mg/kg, ip administered daily for 8 to 10 days compound treatment commenced 8 days after tumor implantation; assay type: functional; settings: route intraperitoneal, read-out: TGI
Mus musculus [9] = test: Toxicity in C3H mouse allografted with mouse Gardner lymphosarcoma assessed as lethality at 0.30 mg/kg, ip administered daily for 8 to 10 days; assay type: organism-based; parameters: dose 0.3 mg/kg, route intraperitoneal; settings: in vivo, 0.3 mg/kg
How it was run: (§2)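 Tumor-bearing mice given sulfate salts ip daily for 8–10 days; values are the average of one or more tests. Toxic means lethal to ≥5 of 10 animals per group.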

B16 [10] = test: Antitumor activity against mouse B16 cells allografted in C57BL/6 mouse assessed as prolongation of host survival at 0.60 mg/kg, ip administered on days 1,5 and 9; assay type: functional; settings: route intraperitoneal
How it was run: (§3)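 B16 melanoma cells (10⁶ inoculum) implanted ip in C57BL/6 mice; groups of 10. Sulfate salts unless noted, given ip on days 1, 5 and 9. Single test. Survival prolongation is expressed as percent versus controls, with survivors counted on day 60. Toxic means deaths of ≥5 of 10 animals before the first control death.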

B16 [11] = test: Antitumor activity against mouse B16 cells allografted in C57BL/6 mouse assessed as prolongation of host survival at 0.90 mg/kg, ip administered on days 1,5 and 9; assay type: functional; settings: route intraperitoneal; how it was run: as §3
Mus musculus [12] = test: Toxicity in C57BL/6 mouse allografted with mouse B16 cells assessed as animal death at 1.20 mg/kg, ip administered on days 1,5 and 9; assay type: organism-based; parameters: dose 1.2 mg/kg, route intraperitoneal; settings: in vivo, 1.2 mg/kg; how it was run: as §3
[13] = Antitumor activity against mouse Gardner lymphosarcoma allografted in C3H mouse assessed as tumor growth inhibition at 0.30 mg/kg, ip administered daily for 8 to 10 days; assay type: functional; settings: route intraperitoneal, read-out: TGI; how it was run: as §1
Mus musculus [14] = test: Toxicity in C3H mouse allografted with mouse Gardner lymphosarcoma assessed as lethality at 0.40 mg/kg, ip administered daily for 8 to 10 days; assay type: organism-based; parameters: dose 0.4 mg/kg, route intraperitoneal; settings: in vivo, 0.4 mg/kg; how it was run: as §2
[15] = Antitumor activity against mouse Gardner lymphosarcoma allografted in C3H mouse assessed as tumor growth inhibition at 0.05 mg/kg, ip administered daily for 8 to 10 days; assay type: functional; settings: route intraperitoneal, read-out: TGI; how it was run: as §1
Mus musculus [16] = test: Toxicity in C3H mouse allografted with mouse Gardner lymphosarcoma assessed as lethality at 0.20 mg/kg, ip administered daily for 8 to 10 days; assay type: organism-based; parameters: dose 0.2 mg/kg, route intraperitoneal; settings: in vivo, 0.2 mg/kg; how it was run: as §2
CHO [17] = test: Mitotic arrest in CHO cells assessed as increase in cell accumulation at 0.02 ug/ml; assay type: functional, Cricetulus griseus
How it was run: (§4)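 Chinese hamster ovary cells in tissue culture, scored for mitotic arrest as increase in cells in mitotic arrest over control: +++, 40–50%; ++, 15–40%; +, 10–15%; ±, 7–10%; –, 3–7%. Cytotoxicity noted separately.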

CHO [18] = test: Mitotic arrest in CHO cells assessed as increase in cell accumulation at 0.2 ug/ml; assay type: functional, Cricetulus griseus; how it was run: as §4
CHO [19] = test: Mitotic arrest in CHO cells assessed as increase in cell accumulation at 0.002 ug/ml; assay type: functional, Cricetulus griseus; how it was run: as §4
Mus musculus [20] = test: Toxicity in C3H mouse allografted with mouse Gardner lymphosarcoma assessed as lethality at 0.5 mg/kg, ip administered daily for 8 to 10 days; assay type: organism-based; parameters: dose 0.5 mg/kg, route intraperitoneal; settings: in vivo; how it was run: as §2

**Q.** Which results are given for CC[C@]1(O)C[C@H]2CN(CCc3c([nH]c4ccccc34)[C@@](C(=O)OC)(c3cc4c(cc3OC)N(C)[C@H]3[C@@](O)(C(=O)NCCN(C)C)[C@H](O)[C@]5(CC)C=CCN6CC[C@]43[C@@H]65)C2)C1?
**A.** inhibition in vivo at 0.2 mg/kg [1]: 0%; pKa [2]: 8.5; inhibition in vivo at 0.2 mg/kg [3]: 0%; inhibition in vivo at 0.4 mg/kg [4]: 51%; inhibition in vivo at 0.4 mg/kg [5]: 0%

**Q.** Which inhibition in vivo at 0.1 mg/kg [6] does the source give for CC[C@]1(O)C[C@H]2CN(CCc3c([nH]c4ccccc34)[C@@](C(=O)OC)(c3cc4c(cc3OC)N(C)[C@H]3[C@@](O)(C(=O)NCC#N)[C@H](O)[C@]5(CC)C=CCN6CC[C@]43[C@@H]65)C2)C1.O=S(=O)(O)O here?
**A.** 0%

**Q.** What about the inhibition in vivo at 0.1 mg/kg [7] of the same compound?
**A.** 0%

**Q.** And the inhibition in vivo at 0.2 mg/kg [3]?
**A.** 76%

**Q.** And the inhibition in vivo at 0.3 mg/kg [8]?
**A.** 26%

**Q.** And the Activity (Mus musculus [9])?
**A.** Toxic

**Q.** With CC[C@]1(O)C[C@H]2CN(CCc3c([nH]c4ccccc34)[C@@](C(=O)OC)(c3cc4c(cc3OC)N(C)[C@H]3[C@@](O)(C(=O)NCCS)[C@H](O)[C@]5(CC)C=CCN6CC[C@]43[C@@H]65)C2)C1.O=S(=O)(O)O as the compound, how does the inhibition in vivo at 0.1 mg/kg [6] read?
**A.** 0%

**Q.** And the survival at 0.6 mg/kg (B16 [10])?
**A.** 170%

**Q.** What about the inhibition in vivo at 0.2 mg/kg [3] of the same compound?
**A.** 26%

**Q.** What about the inhibition in vivo at 0.4 mg/kg [5] of the same compound?
**A.** 76%

**Q.** And the survival at 0.9 mg/kg (B16 [11])?
**A.** 141%

**Q.** What about the Activity (Mus musculus [12]) of the same compound?
**A.** Toxic

**Q.** And the inhibition in vivo at 0.3 mg/kg [13]?
**A.** 51%

**Q.** What does the source list for C=CC(=O)OCCNC(=O)[C@@]1(O)[C@H](O)[C@]2(CC)C=CCN3CC[C@@]4(c5cc([C@@]6(C(=O)OC)C[C@@H]7CN(CCc8c6[nH]c6ccccc86)C[C@](O)(CC)C7)c(OC)cc5N(C)[C@@H]14)[C@@H]32?
**A.** inhibition in vivo at 0.1 mg/kg [6]: 76%; Activity (Mus musculus [14]): Toxic; inhibition in vivo at 0.05 mg/kg [15]: 51%; Activity (Mus musculus [16]): Toxic

**Q.** Which Activity (CHO [17]) does the source give for CC[C@]1(O)C[C@H]2CN(CCc3c([nH]c4ccccc34)[C@@](C(=O)OC)(c3cc4c(cc3OC)N(C)[C@H]3[C@@](O)(C(N)=O)[C@H](OC(C)=O)[C@]5(CC)C=CCN6CC[C@]43[C@@H]65)C2)C1.O=S(=O)(O)O here?
**A.** 15%

**Q.** What about the Activity (CHO [18]) of the same compound?
**A.** 40%

**Q.** And the Activity (CHO [19])?
**A.** 3%

**Q.** And the Activity (Mus musculus [20])?
**A.** Toxic

**Q.** Which inhibition in vivo at 0.2 mg/kg [1] does the source give for CC[C@]1(O)C[C@H]2CN(CCc3c([nH]c4ccccc34)[C@@](C(=O)OC)(c3cc4c(cc3OC)N(C)[C@H]3[C@@](O)(C(=O)NCc5ccccc5)[C@H](O)[C@]5(CC)C=CCN6CC[C@]43[C@@H]65)C2)C1 here?
**A.** 0%

**Q.** What about the inhibition in vivo at 0.1 mg/kg [7] of the same compound?
**A.** 0%

**Q.** What about the inhibition in vivo at 0.2 mg/kg [3] of the same compound?
**A.** 26%

**Q.** And the inhibition in vivo at 0.4 mg/kg [4]?
**A.** 76%

**Q.** And the inhibition in vivo at 0.4 mg/kg [5]?
**A.** 0%

**Q.** What about the inhibition in vivo at 0.3 mg/kg [13] of the same compound?
**A.** 0%

**Q.** Which pKa [2] does the source give for CC[C@]1(O)C[C@H]2CN(CCc3c([nH]c4ccccc34)[C@@](C(=O)OC)(c3cc4c(cc3OC)N(C)[C@H]3[C@@](O)(C(=O)NCCN)[C@H](O)[C@]5(CC)C=CCN6CC[C@]43[C@@H]65)C2)C1 here?
**A.** 9.48

**Q.** And the inhibition in vivo at 0.1 mg/kg [7]?
**A.** 0%

**Q.** What about the inhibition in vivo at 0.2 mg/kg [3] of the same compound?
**A.** 0%

**Q.** And the inhibition in vivo at 0.3 mg/kg [8]?
**A.** 0%

**Q.** And the inhibition in vivo at 0.4 mg/kg [5]?
**A.** 0%
